From ChEMBL document CHEMBL1649536, “First report of plasmid-mediated quinolone resistance determinant qnrS1 in an Escherichia coli strain of animal origin in Italy” (2009)
Values after ≈ are worked out from the molar mass of the structure shown.

Assays:
Format in all cases: functional
[1] = test system: Escherichia coli; experiment: Antibacterial activity against Escherichia coli 3963 by Etest method
Method in brief: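 Strain 3963 is an E. coli poultry isolate of phylogenetic group D and multilocus sequence type 398. It was picked from 73 poultry isolates with ciprofloxacin MICs of ≥0.125 μg/ml. Resistance categories were assigned by published interpretive criteria.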

[2] = test system: Escherichia coli; experiment: Antibacterial activity against quinolone-resistant Escherichia coli TOP10-3963 transformant harboring qnrS1 gene by Etest method
Method in brief: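 The transformant was made by extracting plasmid DNA from strain 3963 and transforming competent E. coli TOP10. Transformants were selected on LB agar containing 0.06 μg/ml ciprofloxacin and carried both qnrS1 and blaTEM-1.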

[3] = test system: Escherichia coli; experiment: Antibacterial activity against Escherichia coli TOP10 by Etest method

| Structure (SMILES) | MIC [1] [µg/mL] | MIC [2] [µg/mL] | MIC [3] [µg/mL] |
| --- | --- | --- | --- |
| CO/N=C(\C(=O)N[C@@H]1C(=O)N2C(C(=O)O)=C(CSc3nc(=O)c(O)nn3C)CS[C@H]12)c1csc(N)n1 [CEFTRIAXONE] | 0.032 (≈ 0.0577 µM) | 0.094 (≈ 0.169 µM) | 0.064 (≈ 0.115 µM) |
| C[C@H]1COc2c(N3CCN(C)CC3)c(F)cc3c(=O)c(C(=O)O)cn1c23.C[C@H]1COc2c(N3CCN(C)CC3)c(F)cc3c(=O)c(C(=O)O)cn1c23.O [LEVOFLOXACIN] | – | 0.25 | 0.006 |
| CO/N=C(\C(=O)N[C@@H]1C(=O)N2C(C(=O)O)=C(COC(C)=O)CS[C@H]12)c1csc(N)n1 [CEFOTAXIME] | 0.047 (≈ 0.103 µM) | 0.064 (≈ 0.141 µM) | 0.064 (≈ 0.141 µM) |
| CCn1cc(C(=O)O)c(=O)c2ccc(C)nc21 [NALIDIXIC ACID] | 16 (≈ 68.9 µM) | 6 (≈ 25.8 µM) | 2 (≈ 8.61 µM) |
| CC1(C)S[C@@H]2[C@H](NC(=O)[C@H](N)c3ccccc3)C(=O)N2[C@H]1C(=O)O [AMPICILLIN] | ≥ 256 | ≥ 256 | 6 (≈ 17.2 µM) |
| O=C(O)c1cn(C2CC2)c2cc(N3CCNCC3)c(F)cc2c1=O [CIPROFLOXACIN] | 0.38 (≈ 1.15 µM) | – | – |
| CCN1CCN(c2cc3c(cc2F)c(=O)c(C(=O)O)cn3C2CC2)CC1 [ENROFLOXACIN] | 2 (≈ 5.56 µM) | 0.5 (≈ 1.39 µM) | 0.08 (≈ 0.223 µM) |
